From ChEMBL document CHEMBL3612025, “Synthesis and biological evaluation of novel aromatic-heterocyclic biphenyls as potent anti-leukemia agents” (Eur J Med Chem, 2015)

How the values were obtained:
K562 [1] = assay: Antiproliferative activity against human K562 cells after 48 hrs by MTT assay; type: functional, cell-based; details: K562, 48 h
Outline: (§1)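 Human CML K562 line grown in RPMI-1640 with 10% FBS, penicillin G and streptomycin (100 units/ml each) at 37°C, 5% CO2. 2000 cells/well were seeded and compounds were added at four concentrations 48 h later, in triplicate. After 48 h exposure, MTT (5 mg/ml) was added for 4 h. Formazan was dissolved in DMSO and read at 490 nm. IC50 is the mean of three experiments.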

Bcr/Abl fusion protein = Bcr/Abl fusion protein (Homo sapiens, UniProt P00519); assay: Inhibition of Bcr-Abl (unknown origin) after 60 mins by luminescent kinase assay; type: protein assay
K562 [2] = assay: Antiproliferative activity against imatinib-resistant human K562 cells after 48 hrs by MTT assay; type: functional, cell-based; details: K562, 48 h; outline: as §1

Bcr/Abl fusion protein, sequence (P00519 whole entry, the tested form may be a part): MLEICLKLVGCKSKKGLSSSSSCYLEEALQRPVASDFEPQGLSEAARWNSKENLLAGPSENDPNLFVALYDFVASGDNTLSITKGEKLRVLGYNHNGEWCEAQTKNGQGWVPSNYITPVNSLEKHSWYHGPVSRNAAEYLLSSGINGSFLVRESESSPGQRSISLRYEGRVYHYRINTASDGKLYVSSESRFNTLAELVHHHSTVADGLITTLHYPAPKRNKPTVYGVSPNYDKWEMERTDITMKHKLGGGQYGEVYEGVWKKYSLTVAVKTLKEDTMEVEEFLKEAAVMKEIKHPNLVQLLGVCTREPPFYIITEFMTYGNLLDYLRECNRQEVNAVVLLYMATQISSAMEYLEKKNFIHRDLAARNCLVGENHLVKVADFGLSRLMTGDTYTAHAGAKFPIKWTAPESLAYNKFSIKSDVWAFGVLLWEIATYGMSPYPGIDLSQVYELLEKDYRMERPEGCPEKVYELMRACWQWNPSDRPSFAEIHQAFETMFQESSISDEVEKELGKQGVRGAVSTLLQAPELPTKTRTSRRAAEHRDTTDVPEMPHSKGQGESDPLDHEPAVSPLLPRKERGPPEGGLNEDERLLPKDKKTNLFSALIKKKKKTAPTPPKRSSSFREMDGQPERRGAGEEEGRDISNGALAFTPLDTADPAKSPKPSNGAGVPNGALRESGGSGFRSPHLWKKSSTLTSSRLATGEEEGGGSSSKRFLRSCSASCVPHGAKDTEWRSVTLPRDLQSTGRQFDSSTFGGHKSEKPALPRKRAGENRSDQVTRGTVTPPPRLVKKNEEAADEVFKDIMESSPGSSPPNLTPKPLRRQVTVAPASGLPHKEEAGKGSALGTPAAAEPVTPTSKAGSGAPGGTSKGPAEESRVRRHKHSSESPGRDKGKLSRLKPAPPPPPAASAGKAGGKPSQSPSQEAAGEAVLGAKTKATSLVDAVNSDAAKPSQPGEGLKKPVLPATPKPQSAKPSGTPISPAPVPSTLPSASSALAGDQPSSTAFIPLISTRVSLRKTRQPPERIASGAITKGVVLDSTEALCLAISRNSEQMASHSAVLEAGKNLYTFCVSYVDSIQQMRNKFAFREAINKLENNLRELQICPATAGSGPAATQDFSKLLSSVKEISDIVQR
Bcr/Abl fusion protein, sequence (P11274 whole entry, further chain, the tested form may be a part): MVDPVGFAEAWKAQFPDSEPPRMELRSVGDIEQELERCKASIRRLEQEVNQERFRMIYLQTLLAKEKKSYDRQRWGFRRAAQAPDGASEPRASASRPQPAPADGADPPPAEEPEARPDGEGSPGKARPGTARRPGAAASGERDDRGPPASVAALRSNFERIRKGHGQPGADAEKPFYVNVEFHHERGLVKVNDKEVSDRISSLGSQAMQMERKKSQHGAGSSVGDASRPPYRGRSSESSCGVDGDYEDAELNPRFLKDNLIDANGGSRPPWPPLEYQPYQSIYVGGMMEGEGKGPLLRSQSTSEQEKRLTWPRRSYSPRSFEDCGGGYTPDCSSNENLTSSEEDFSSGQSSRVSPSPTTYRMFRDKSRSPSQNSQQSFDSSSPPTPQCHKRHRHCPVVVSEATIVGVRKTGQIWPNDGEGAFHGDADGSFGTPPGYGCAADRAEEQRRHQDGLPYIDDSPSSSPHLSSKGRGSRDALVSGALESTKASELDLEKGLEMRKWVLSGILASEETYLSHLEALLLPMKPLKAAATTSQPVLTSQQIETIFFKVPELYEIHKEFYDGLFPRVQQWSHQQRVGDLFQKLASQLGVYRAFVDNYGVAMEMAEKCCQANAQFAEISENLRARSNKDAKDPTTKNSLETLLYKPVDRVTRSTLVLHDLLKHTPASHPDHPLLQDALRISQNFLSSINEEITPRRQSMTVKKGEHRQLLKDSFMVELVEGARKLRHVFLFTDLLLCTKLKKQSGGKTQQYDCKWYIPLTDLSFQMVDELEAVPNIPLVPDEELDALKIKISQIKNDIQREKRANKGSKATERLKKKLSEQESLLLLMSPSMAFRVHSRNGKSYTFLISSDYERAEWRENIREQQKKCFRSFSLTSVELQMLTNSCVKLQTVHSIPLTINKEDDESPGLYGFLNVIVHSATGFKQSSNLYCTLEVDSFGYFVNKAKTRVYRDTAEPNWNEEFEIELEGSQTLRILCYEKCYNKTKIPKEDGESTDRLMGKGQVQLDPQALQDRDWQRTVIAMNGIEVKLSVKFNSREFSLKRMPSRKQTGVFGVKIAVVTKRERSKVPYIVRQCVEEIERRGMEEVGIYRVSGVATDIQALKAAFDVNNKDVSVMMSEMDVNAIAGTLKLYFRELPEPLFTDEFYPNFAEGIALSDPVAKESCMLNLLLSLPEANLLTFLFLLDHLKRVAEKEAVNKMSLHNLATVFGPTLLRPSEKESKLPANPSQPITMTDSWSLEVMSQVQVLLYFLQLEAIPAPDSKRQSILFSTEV

Compound	IC50 (K562 [1]) [µM]	IC50 (Bcr/Abl fusion protein) [µM]	IC50 (K562 [2]) [µM]
O=C(c1ccc(Br)cc1)N1CCN(C(=O)c2ccc(-c3nccs3)cc2)CC1	> 500	0.421	
CN(C)c1cccc(C(=O)N2CCN(C(=O)c3ccc(-c4nccs4)cc3)CC2)c1	117	1.84	
COc1cccc(C(=O)N2CCN(C(=O)c3ccc(-c4cccnc4)cc3)CC2)c1	140	60.7	
COc1cccc(C(=O)N2CCN(C(=O)c3ccc(-c4ccccn4)cc3)CC2)c1	12.5	0.066	57.3
Cc1ccnc(-c2ccc(C(=O)N3CCN(C(=O)c4cccc(C(F)(F)F)c4)CC3)cc2)c1	41.6	0.112	947
COc1cccc(C(=O)N2CCN(C(=O)c3ccc(-c4cccs4)cc3)CC2)c1	152	89.7	
O=C(c1ccc(-c2nccs2)cc1)N1CCN(C(=O)c2cccc(F)c2)CC1	> 500	444	
O=C(c1ccc(-c2ccccn2)cc1)N1CCN(C(=O)c2cccc(F)c2)CC1	> 500		
O=C(c1ccc(-c2cccnc2)cc1)N1CCN(C(=O)c2cccc(C(F)(F)F)c2)CC1	346		
COc1cccc(C(=O)N2CCN(C(=O)c3ccc(-c4ccc(C)nc4)cc3)CC2)c1	261	0.143	304
CC(C)(C)c1ccc(C(=O)N2CCN(C(=O)c3ccc(-c4ccccn4)cc3)CC2)cc1	178	1.16	
Cc1ccc(-c2ccc(C(=O)N3CCN(C(=O)c4cccc(C(F)(F)F)c4)CC3)cc2)cn1	47.1		
O=C(c1ccc(-c2ccccn2)cc1)N1CCN(C(=O)c2cccc(C(F)(F)F)c2)CC1	> 500	> 500	
O=C(c1ccc(-c2cccnc2)cc1)N1CCN(C(=O)c2cccc(F)c2)CC1	63.4	0.276	81.6
Cc1ccc(NC(=O)c2ccc(CN3CCN(C)CC3)cc2)cc1Nc1nccc(-c2cccnc2)n1 [IMATINIB]	1.16		15.7
O=C(c1ccc(-c2cccs2)cc1)N1CCN(C(=O)c2ccc(Cl)cc2Cl)CC1	30.5		
COc1cccc(C(=O)N2CCN(C(=O)c3ccc(-c4nccs4)cc3)CC2)c1	271	0.016	492
Cc1ccc(-c2ccc(C(=O)N3CCN(C(=O)c4cccc(F)c4)CC3)cc2)cn1	64.5	> 500	
O=C(c1ccc(Br)cc1)N1CCN(C(=O)c2ccc(-c3cccs3)cc2)CC1	29.9	0.073	86.3
Cc1ccnc(-c2ccc(C(=O)N3CCN(C(=O)c4cccc(N(C)C)c4)CC3)cc2)c1	31.4	19.1	
Cc1ccnc(-c2ccc(C(=O)N3CCN(C(=O)c4ccc(C(C)(C)C)cc4)CC3)cc2)c1	58.3	> 500	
O=C(c1ccc(-c2cccs2)cc1)N1CCN(C(=O)c2cccc(F)c2)CC1	13.5	5.05	
CN(C)c1cccc(C(=O)N2CCN(C(=O)c3ccc(-c4cccnc4)cc3)CC2)c1	> 500		
Cc1ccnc(-c2ccc(C(=O)N3CCN(C(=O)c4cccc(F)c4)CC3)cc2)c1	74.2	63.3	> 1000
COc1cccc(C(=O)N2CCN(C(=O)c3ccc(-c4cc(C)ccn4)cc3)CC2)c1	76.1	0.94	494
CN(C)c1cccc(C(=O)N2CCN(C(=O)c3ccc(-c4cccs4)cc3)CC2)c1	96.7	0.321	
O=C(c1ccc(-c2nccs2)cc1)N1CCN(C(=O)c2ccc(Cl)cc2Cl)CC1	> 500	> 500	
Cc1ccc(-c2ccc(C(=O)N3CCN(C(=O)c4cccc(N(C)C)c4)CC3)cc2)cn1	110	> 500	
CN(C)c1cccc(C(=O)N2CCN(C(=O)c3ccc(-c4ccccn4)cc3)CC2)c1	29.7	45.6	
